Source: ChEMBL document CHEMBL1127694, “N-(acyloxyalkyl)pyridinium salts as soluble prodrugs of a potent platelet activating factor antagonist” (J Med Chem, 1994)

Assays:
[1] = Half-life values were derived from the decay rate constant (k) by fitting the concentration and time values to the exponential decay function at pH 7; format: ADME
Procedure, shortened: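 Compounds at 20 μM in 25 mM K2PO4 buffer, pH 7, room temperature; aliquots taken over time and quantified by C18 reverse-phase HPLC (UV 250 nm, external calibration). t1/2 = ln(2)/k, with k from fitting concentration vs time to C = C0e^(-kt).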

[2] = The rate of hydrolytic cleavage in plasma was assessed by incubating compounds (30 uM) at 37 degrees Celsius with human plasma adjusted to pH 7; format: ADME
Procedure, shortened: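 Human plasma brought to pH 7 with K2PO4 (50 mM final), compounds at 30 μM, 37 °C. Timed aliquots quenched with 2 volumes acidified acetonitrile and centrifuged. Supernatant quantified by reverse-phase HPLC at 250 nm. t1/2 from single-exponential decay fit, t1/2 = ln(2)/k.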

Oryctolagus cuniculus = species: Oryctolagus cuniculus; assay: Inhibitory activity was determined in PAF-induced serotonin release from rabbit platelets; format: functional
Rattus norvegicus [3] = assay: In vivo potency for complete inhibition of LPS-induced intestinal damage in rat by intravenous administration; format: functional
Procedure, shortened: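 Sprague–Dawley rats, 200–225 g. Compound or vehicle (25 mM sodium acetate, pH 4) given i.v. via tail vein, then LPS 25 mg/kg 30 min later. Rats killed 30 min after LPS; luminal rinse of a 15 cm intestinal segment from the duodenum assayed for hemoglobin by hemoglobinometer against standards.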

Rattus norvegicus [4] = assay: In vivo potency for inhibition of PAF-induced cutaneous vascular permeability in rat by intravenous administration; format: functional
Rattus norvegicus [5] = assay: In vivo potency for inhibition of LPS-induced hypotension in rat by intra arterial (i.a.) administration; format: functional
Procedure, shortened: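 Rats recovered ≥1 h after surgery; baseline arterial pressure normalized to 100 mmHg. Compound given intraarterially in DMSO/PEG 400/45% hydroxypropyl-β-cyclodextrin/0.9% saline (2.5:20:30:47.5) 15 min before an i.a. bolus of E. coli LPS 0111:B4, 25 mg/kg in PBS pH 7.4. Pressure read every 1 min. Percent inhibition from area under the pressure–time curve versus vehicle.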

SMILES | half-life [1] [h] | half-life at 30 µM [2] [h] | Kb (Oryctolagus cuniculus) [nM] | Dose (Rattus norvegicus [3]) [mg/kg] | ED50 (Rattus norvegicus [4]) [mg/kg] | ED50 (Rattus norvegicus [5]) [mg/kg]
CC(=O)OC[n+]1cccc([C@H]2SCc3c(C(=O)c4cn(C(=O)N(C)C)c5cc(-c6ccc(F)cc6)ccc45)ccn32)c1.[Cl-] | 9 | 0.0433 |  |  |  | 
CN(C)C(=O)n1cc(C(=O)c2ccn3c2CS[C@@H]3c2ccc[n+](COC(=O)c3ccccc3)c2)c2ccc(-c3ccc(F)cc3)cc21.[Cl-] | 8.5 | 0.0167 |  |  |  | 
COC(=O)OC[n+]1cccc([C@H]2SCc3c(C(=O)c4cn(C(=O)N(C)C)c5cc(-c6ccc(F)cc6)ccc45)ccn32)c1.[Cl-] | 1.6 | 0.0167 |  |  |  | 
CN(C)C(=O)OC[n+]1cccc([C@H]2SCc3c(C(=O)c4cn(C(=O)N(C)C)c5cc(-c6ccc(F)cc6)ccc45)ccn32)c1.[Cl-] | > 167 | > 10 |  |  |  | 
Cc1oc(=O)oc1C[n+]1cccc([C@H]2SCc3c(C(=O)c4cn(C(=O)N(C)C)c5cc(-c6ccc(F)cc6)ccc45)ccn32)c1.[Cl-] | 4.1 | 0.0467 |  |  |  | 
CC(OC(=O)C(C)(C)C)[n+]1cccc([C@H]2SCc3c(C(=O)c4cn(C(=O)N(C)C)c5cc(-c6ccc(F)cc6)ccc45)ccn32)c1.[Cl-] (stereo not given in full) | 17.6 | 0.518 |  |  |  | 
CN(C)C(=O)n1cc(C(=O)c2ccn3c2CS[C@@H]3c2ccc[n+](COC(=O)C(C)(C)C)c2)c2ccc(-c3ccc(F)cc3)cc21.[Cl-] | 45.3 | 0.347 |  |  |  | 
COC(=O)[C@@H]1CCCN1C(=O)OC[n+]1cccc([C@H]2SCc3c(C(=O)c4cn(C(=O)N(C)C)c5cc(-c6ccc(F)cc6)ccc45)ccn32)c1.[Cl-] | 128 | 2.67 |  |  |  | 
CN(C)C(=O)n1cc(C(=O)c2ccn3c2CS[C@@H]3c2cccnc2)c2ccc(-c3ccc(F)cc3)cc21 |  |  | 1.1 | 0.1 | 0.006 | 0.01
